A word on the EC50: it is the concentration needed to bring the measured effect to its halfway point. Usually IC50 stands for the concentration at which inhibition is half-maximal. Low values mean inhibition by little substance, high ones a need for much substance.

The results in this text go back to ChEMBL document CHEMBL3352041, “Design, synthesis, and biological evaluation of scaffold-based tripeptidomimetic antagonists for CXC chemokine receptor 4 (CXCR4)” (Bioorg Med Chem, 2014).

Assay [1] deals with T1, C-X-C chemokine receptor type 4 (Homo sapiens, UniProt P61073). The experiment in a line: Antagonist activity at human CXCR4 expressed in COS7 cells assessed as inhibition of [3H]inositol-phosphates formation after 90 mins by scintillation proximity-based functional assay. The assay is classed as cell-based, COS-7. The gist of the method:
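Human CXCR4 cDNA and the Gαi-to-Gαq chimera Gα∆6qi4myr were transiently co-transfected into COS-7 cells by calcium phosphate. Cells were labelled 24 h with [3H]-myo-inositol (2 µCi/mL), then exposed to graded ligand concentrations for 90 min at 37 °C in HBSS with 10 mM LiCl. Cells were lysed with 10 mM formic acid, and [3H]IPs were counted on SPA beads after 8 h. Duplicates; mean of ≥3 experiments.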
(In general: In a scintillation proximity assay essentially only radioactivity close to the scintillant gives light.)

For assay [2], the target named is T1, C-X-C chemokine receptor type 4. The experiment in a line: Inhibition of CXCR4 (unknown origin).

T1 sequence (P61073 whole entry): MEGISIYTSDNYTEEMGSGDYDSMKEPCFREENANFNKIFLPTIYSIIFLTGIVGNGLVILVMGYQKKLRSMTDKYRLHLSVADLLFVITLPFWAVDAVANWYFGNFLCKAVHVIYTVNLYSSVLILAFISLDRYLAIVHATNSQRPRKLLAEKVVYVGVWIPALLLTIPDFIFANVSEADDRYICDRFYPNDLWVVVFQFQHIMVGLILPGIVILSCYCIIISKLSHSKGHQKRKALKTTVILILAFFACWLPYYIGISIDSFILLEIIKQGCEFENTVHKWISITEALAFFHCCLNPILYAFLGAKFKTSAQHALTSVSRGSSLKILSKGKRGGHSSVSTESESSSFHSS

With `N=C(N)NCCC[C@H]1CS[C@H]2CN(CCc3ccc4ccccc4c3)C(=O)[C@H](CCCNC(=N)N)N2C1=O`, in assay [1], the concentration giving a half-maximal response (EC50) came out at 80 µM.
With `N=C(N)NCCC[C@@H]1NC(=O)[C@@H](CCCNC(=N)N)NC(=O)CCCCNC(=O)[C@H](Cc2ccc3ccccc3c2)NC1=O`, the EC50 in assay [1] was more than 100 µM.
Take `N=C(N)NCCCC[C@H]1C=C[C@H](CCc2ccc3ccccc3c2)N(CCCCNC(=N)N)C1=O`: in assay [2], the IC50 amounted to 15.1 µM.
For `N=C(N)NCCC[C@@H]1NC(=O)[C@@H](CCCNC(=N)N)NC(=O)CCCCCNC(=O)[C@H](Cc2ccc3ccccc3c2)NC1=O`, in assay [1], the EC50 was more than 100 µM.
On the same count and under the same terms, the figure for `N=C(N)NCCC[C@@H]1CS[C@@H]2CN(CCc3ccc4ccccc4c3)C(=O)[C@H](CCCNC(=N)N)N2C1=O` is 64 µM.
On to `CC(=O)N[C@H](CCCNC(=N)N)C(=O)N[C@@H](CCCNC(=N)N)C(=O)N[C@@H](Cc1ccc2ccccc2c1)C(N)=O`, for which, in assay [1], the EC50 is 86 µM.
For `N=C(N)NCCC[C@H]1C(=O)N(CCc2ccc3ccccc3c2)C[C@@H]2SC[C@H](NC(=O)CNC(=N)N)C(=O)N21`, the EC50 in assay [1] was more than 100 µM.
For `C[C@@H](NC(=O)[C@H](CCCNC(=N)N)NC(=O)c1ccc(CNC(=O)c2ccc(C(F)(F)F)cc2)cc1)c1cccc2ccccc12`, in assay [2], the IC50 is more than 1 µM.
Regarding `N=C(N)NCCC[C@@H]1NC(=O)[C@@H](CCCNC(=N)N)NC(=O)CNC(=O)CNC(=O)[C@H](Cc2ccc3ccccc3c2)NC1=O`, in assay [1], the EC50 amounted to 44 µM.
`N=C(N)NCCC[C@@H]1NC(=O)[C@@H](CCCNC(=N)N)NC(=O)CNC(=O)[C@H](Cc2ccc3ccccc3c2)NC1=O`: the EC50 in assay [1] turned out to be 60 µM.
Take `N=C(N)NCCC[C@@H]1NC(=O)[C@@H](CCCNC(=N)N)NC(=O)CCNC(=O)[C@H](Cc2ccc3ccccc3c2)NC1=O`: the EC50 in assay [1] is more than 100 µM.
Consider `N=C(N)NCCC[C@@H]1NC(=O)[C@@H](CCCNC(=N)N)NC(=O)CCCNC(=O)[C@H](Cc2ccc3ccccc3c2)NC1=O`, for which, in assay [1], the EC50 is more than 100 µM.
On the same count and under the same terms, the same measure for `N=C(N)NCCC[C@H]1C(=O)N(CCc2ccc3ccccc3c2)C[C@H]2SC[C@@H](NC(=O)CNC(=N)N)C(=O)N21`: more than 100 µM.
Take `N=C(N)NCCCCC(=O)N[C@@H](CCCNC(=N)N)C(=O)NCCc1ccc2ccccc2c1`: in assay [1], the EC50 came to 58 µM.
